Source: ChEMBL document CHEMBL1139437, “Design, synthesis, and preliminary pharmacological evaluation of 4-aminopiperidine derivatives as N-type calcium channel blockers active on pain and neuropathic pain” (J Med Chem, 2004)

Columns and labels:
[1] = tested on: Mus musculus; test: Analgesic activity was evaluated in mouse hotplate test; expressed as licking latency after 30 min of treatment at a dose of 10 ug intracerebroventricularly; format: functional
In short: (§1)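 Male Swiss albino mice (23-30 g); icv injection of 5 μL (saline or H2O/DMSO 2:1) under brief anaesthesia. Paw-licking latency (s) on hot plate read before injection and every 15 min up to 60 min. Mice with pretest latency below 12 or over 18 s excluded; cutoff 45 s. Statistics against saline- or vehicle-treated controls.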

[2] = organism: Mus musculus; test: Percentage analgesic efficacy when compared to morphine; format: functional; design: concentration or dose not given beside the values
In short: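 Male Swiss albino mice, hot-plate test, paw-licking latency; pretest 12–18 s required, cutoff 45 s. Icv injection of 5 μL under brief anaesthesia, in saline or H2O/DMSO 2:1, at maximal soluble dose. Latency read before and every 15 min after dosing. Efficacy = (peak latency − pretest) as % of the same value for morphine 10 μg/mouse icv; non-significant effects scored 0.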

[3] = tested on: Mus musculus; test: Analgesic activity was evaluated in mouse hotplate test; expressed as licking latency after 45 min of treatment at a dose of 10 ug intracerebroventricularly; format: functional; in short: as §1
[4] = tested on: Mus musculus; test: Analgesic activity was evaluated in mouse hotplate test; expressed as licking latency after 15 min of treatment at a dose of 10 ug intracerebroventricularly; format: functional; in short: as §1
[5] = tested on: Rattus norvegicus; test: Antihyperalgesic activity was evaluated in rat (dx) paw pressure test after 30 min at a dose of 10 ug intracerebroventricularly
[6] = tested on: Rattus norvegicus; test: Antihyperalgesic activity was evaluated in rat (dx) paw pressure test after 45 min at a dose of 10 ug intracerebroventricularly
[7] = tested on: Rattus norvegicus; test: Antihyperalgesic activity was evaluated in rat (dx) paw pressure test after 60 min at a dose of 10 ug intracerebroventricularly
[8] = tested on: Rattus norvegicus; test: Antihyperalgesic activity was evaluated in rat (sn) paw pressure test after 30 min at a dose of 10 ug intracerebroventricularly
[9] = tested on: Rattus norvegicus; test: Antihyperalgesic activity was evaluated in rat (sn) paw pressure test after 45 min at a dose of 10 ug intracerebroventricularly
[10] = tested on: Rattus norvegicus; test: Antihyperalgesic activity was evaluated in rat (sn) paw pressure test after 60 min at a dose of 10 ug intracerebroventricularly
[11] = tested on: Mus musculus; test: Analgesic activity was evaluated in mouse hotplate test; expressed as licking latency after 30 min of treatment at a dose of 20 ug intracerebroventricularly; format: functional; in short: as §1
[12] = tested on: Mus musculus; test: Analgesic activity was evaluated in mouse hotplate test; expressed as licking latency after 45 min of treatment at a dose of 20 ug intracerebroventricularly; format: functional; in short: as §1
[13] = tested on: Mus musculus; test: Analgesic activity was evaluated in mouse hotplate test; expressed as licking latency after 15 min of treatment at a dose of 20 ug intracerebroventricularly; format: functional; in short: as §1
[14] = tested on: Mus musculus; test: Analgesic activity was evaluated in mouse hotplate test; expressed as licking latency after 15 min of treatment at a dose of 50 ug intracerebroventricularly; format: functional; in short: as §1
[15] = tested on: Mus musculus; test: Analgesic activity was evaluated in mouse hotplate test; expressed as licking latency after 30 min of treatment at a dose of 50 ug intracerebroventricularly; format: functional; in short: as §1
[16] = tested on: Mus musculus; test: Analgesic activity was evaluated in mouse hotplate test; expressed as licking latency after 45 min of treatment at a dose of 50 ug intracerebroventricularly; format: functional; in short: as §1
[17] = tested on: Rattus norvegicus; test: Antihyperalgesic activity was evaluated in rat (dx) paw pressure test after 30 min at a dose of 50 ug intracerebroventricularly
[18] = tested on: Rattus norvegicus; test: Antihyperalgesic activity was evaluated in rat (dx) paw pressure test after 45 min at a dose of 50 ug intracerebroventricularly
[19] = tested on: Rattus norvegicus; test: Antihyperalgesic activity was evaluated in rat (dx) paw pressure test after 60 min at a dose of 50 ug intracerebroventricularly
[20] = tested on: Rattus norvegicus; test: Antihyperalgesic activity was evaluated in rat (sn) paw pressure test after 30 min at a dose of 50 ug intracerebroventricularly
[21] = tested on: Rattus norvegicus; test: Antihyperalgesic activity was evaluated in rat (sn) paw pressure test after 45 min at a dose of 50 ug intracerebroventricularly
[22] = tested on: Rattus norvegicus; test: Antihyperalgesic activity was evaluated in rat (sn) paw pressure test after 60 min at a dose of 50 ug intracerebroventricularly
[23] = molecular target: Voltage-dependent N-type calcium channel subunit alpha-1B (Rattus norvegicus) (UniProt Q02294); test: In vitro antagonism of N-type calcium channels expressed in PC12 cells was determined as the increase in intracellular calcium influx
[24] = molecular target: Voltage-dependent N-type calcium channel subunit alpha-1B (Rattus norvegicus) (UniProt Q02294); test: In vitro antagonism of N-type calcium channels expressed in PC12 cells was determined as the increase in intracellular calcium influx in the presence of 10 uM nifedipine
[25] = tested on: Mus musculus; test: Analgesic activity was evaluated in mouse hotplate test; expressed as licking latency after 15 min of treatment at a dose of 5 ug intracerebroventricularly; format: functional; in short: as §1
[26] = tested on: Mus musculus; test: Analgesic activity was evaluated in mouse hotplate test; expressed as licking latency after 30 min of treatment at a dose of 5 ug intracerebroventricularly; format: functional; in short: as §1
[27] = tested on: Mus musculus; test: Analgesic activity was evaluated in mouse hotplate test; expressed as licking latency after 45 min of treatment at a dose of 5 ug intracerebroventricularly; format: functional; in short: as §1

Voltage-dependent N-type calcium channel subunit alpha-1B (Rattus norvegicus), sequence (Q02294 whole entry, looked up): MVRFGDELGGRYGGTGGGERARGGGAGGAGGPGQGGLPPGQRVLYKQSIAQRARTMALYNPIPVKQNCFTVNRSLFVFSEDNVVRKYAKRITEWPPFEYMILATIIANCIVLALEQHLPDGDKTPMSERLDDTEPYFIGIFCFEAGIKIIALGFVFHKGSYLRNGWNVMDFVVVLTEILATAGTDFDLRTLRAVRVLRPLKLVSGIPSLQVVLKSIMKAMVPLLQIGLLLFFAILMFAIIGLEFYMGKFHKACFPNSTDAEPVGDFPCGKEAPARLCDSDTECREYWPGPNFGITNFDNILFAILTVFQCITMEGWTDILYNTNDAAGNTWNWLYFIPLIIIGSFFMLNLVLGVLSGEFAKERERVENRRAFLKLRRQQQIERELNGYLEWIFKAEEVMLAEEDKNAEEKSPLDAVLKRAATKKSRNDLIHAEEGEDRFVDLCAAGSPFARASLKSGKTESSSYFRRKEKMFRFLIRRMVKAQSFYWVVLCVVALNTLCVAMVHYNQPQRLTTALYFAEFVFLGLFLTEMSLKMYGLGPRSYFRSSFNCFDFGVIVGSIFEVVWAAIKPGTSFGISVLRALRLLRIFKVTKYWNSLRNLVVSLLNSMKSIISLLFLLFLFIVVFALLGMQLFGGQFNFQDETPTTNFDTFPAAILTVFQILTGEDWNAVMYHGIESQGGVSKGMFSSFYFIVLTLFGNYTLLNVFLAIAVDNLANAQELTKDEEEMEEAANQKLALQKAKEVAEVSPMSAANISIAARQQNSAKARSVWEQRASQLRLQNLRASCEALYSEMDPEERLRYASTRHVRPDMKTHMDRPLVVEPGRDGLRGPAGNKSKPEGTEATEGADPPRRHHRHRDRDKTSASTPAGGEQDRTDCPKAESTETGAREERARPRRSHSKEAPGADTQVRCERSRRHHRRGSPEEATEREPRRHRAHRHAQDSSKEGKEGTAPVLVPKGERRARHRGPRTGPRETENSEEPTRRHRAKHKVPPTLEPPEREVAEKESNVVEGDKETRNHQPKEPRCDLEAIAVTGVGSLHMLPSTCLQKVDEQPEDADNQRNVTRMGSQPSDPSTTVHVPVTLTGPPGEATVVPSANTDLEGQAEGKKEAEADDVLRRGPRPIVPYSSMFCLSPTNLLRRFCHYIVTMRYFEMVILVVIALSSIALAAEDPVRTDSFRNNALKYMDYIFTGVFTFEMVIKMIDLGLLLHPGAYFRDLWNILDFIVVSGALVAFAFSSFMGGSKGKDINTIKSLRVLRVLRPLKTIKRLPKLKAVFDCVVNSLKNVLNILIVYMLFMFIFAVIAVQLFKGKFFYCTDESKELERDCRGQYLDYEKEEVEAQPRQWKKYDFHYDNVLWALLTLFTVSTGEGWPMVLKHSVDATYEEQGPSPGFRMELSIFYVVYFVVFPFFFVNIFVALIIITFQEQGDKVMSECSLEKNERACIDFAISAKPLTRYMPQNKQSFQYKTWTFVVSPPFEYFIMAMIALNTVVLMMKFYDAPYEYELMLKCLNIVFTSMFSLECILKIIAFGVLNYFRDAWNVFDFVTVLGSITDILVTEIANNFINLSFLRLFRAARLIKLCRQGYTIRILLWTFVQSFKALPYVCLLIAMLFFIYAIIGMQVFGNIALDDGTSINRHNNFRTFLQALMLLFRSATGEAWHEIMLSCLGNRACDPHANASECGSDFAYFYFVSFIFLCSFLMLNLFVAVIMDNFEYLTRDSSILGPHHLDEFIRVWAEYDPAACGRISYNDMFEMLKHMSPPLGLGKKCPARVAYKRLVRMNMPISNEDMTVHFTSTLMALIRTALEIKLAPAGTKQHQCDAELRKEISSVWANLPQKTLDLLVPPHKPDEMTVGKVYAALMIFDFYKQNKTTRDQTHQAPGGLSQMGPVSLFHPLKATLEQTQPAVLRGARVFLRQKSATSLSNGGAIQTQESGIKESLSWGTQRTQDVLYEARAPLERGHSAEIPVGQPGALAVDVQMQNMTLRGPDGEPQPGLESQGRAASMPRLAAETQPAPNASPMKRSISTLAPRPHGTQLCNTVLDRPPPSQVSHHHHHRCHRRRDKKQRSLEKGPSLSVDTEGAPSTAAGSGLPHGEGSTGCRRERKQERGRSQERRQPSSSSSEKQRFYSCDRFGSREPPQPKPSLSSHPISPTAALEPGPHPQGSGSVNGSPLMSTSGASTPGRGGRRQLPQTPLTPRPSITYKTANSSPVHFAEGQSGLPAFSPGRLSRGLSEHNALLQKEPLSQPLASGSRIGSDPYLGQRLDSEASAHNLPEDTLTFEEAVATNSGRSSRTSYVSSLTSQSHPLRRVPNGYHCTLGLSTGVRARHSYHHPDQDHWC

Compound	Latency [1] [s]	Efficacy [2] [%]	Latency [3] [s]	Latency [4] [s]	also measured
COc1ccc(CCNC2CCN(C(=O)CCC(C#N)(c3ccc(OC)c(OC)c3)C(C)C)CC2)cc1OC.O=C(O)C(=O)O (stereo not given)	18.8	0	17.3	16.5	–
CCCCNC1CCN(CCCC(c2ccccc2)c2ccccc2)CC1.O=C(O)C(=O)O	22.4	64	15.8	22.6	Activity [5]: 50.3 g; Activity [6]: 52.6 g; Activity [7]: 46.5 g; Activity [8]: 57.5 g; Activity [9]: 61.2 g; Activity [10]: 63 g
O=C(CCC(c1ccc(F)cc1)c1ccc(F)cc1)NC1CCNCC1.O=C(O)C(=O)O	–	64	–	–	Latency [11]: 16.7 s; Latency [12]: 17.1 s; Latency [13]: 21.8 s
COc1ccc(C(C#N)(CCCN2CCC(NCCOc3ccccc3)CC2)C(C)C)cc1OC.O=C(O)C(=O)O (stereo not given)	–	61	–	–	Latency [14]: 22.3 s; Latency [15]: 20.8 s; Latency [16]: 18.9 s; Activity [17]: 61.7 g; Activity [18]: 58.3 g; Activity [19]: 54.8 g; Activity [20]: 59.5 g; Activity [21]: 64.7 g; Activity [22]: 60.6 g; IC50 [23]: 700 nM; IC50 [24]: 400 nM
COc1ccc(CCNC2CCN(CCCC(C#N)(c3ccccc3)C(C)C)CC2)cc1OC.O=C(O)C(=O)O (stereo not given)	18.1	0	17.5	16.6	–
COc1ccc(C(C#N)(CCC(=O)N2CCC(NCCOc3ccccc3)CC2)C(C)C)cc1OC.O=C(O)C(=O)O (stereo not given)	18.5	0	13.8	15.7	–
COc1ccc(CCNC2CCN(CCCC(C#N)(c3ccc(OC)c(OC)c3)C(C)C)CC2)cc1OC.O=C(O)C(=O)O (stereo not given)	18.3	0	17.6	17.2	–
COc1ccc(CCNC2CCN(CCCC(c3ccccc3)c3ccccc3)CC2)cc1OC.O=C(O)C(=O)O	–	0	–	–	Latency [25]: 17.7 s; Latency [26]: 16.4 s; Latency [27]: 16.8 s
COc1ccc(CCNC2CCN(CCCC(c3ccc(F)cc3)c3ccc(F)cc3)CC2)cc1OC.Cl	16.3	51	16.6	21.5	–
